Experimental data: ChEMBL document CHEMBL1128580, “Synthesis and antibacterial activity of some novel 1-substituted 1,4-dihydro-4-oxo-7-pyridinyl-3-quinolinecarboxylic acids. Potent antistaphylococcal agents” (1995)
≈ marks a conversion by molar mass, not a printed value.

What was measured:
Assay type in all cases: functional
[1] = tested on: Bacteroides fragilis; assay: Minimum Inhibitory concentration measured against Bacteroides fragilis ATCC 25285
How it was run: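 Anaerobic broth microdilution. Grown in brain heart infusion broth with 5 µg/mL hemin and 0.5 µg/mL vitamin K for 48 h at 37 °C under 5% CO₂, 10% H₂, 85% N₂. Adjusted to absorbance 0.1 at 650 nm and diluted 1:10. Final 10⁵ cells/mL; plates incubated anaerobically for 48 h at 37 °C.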

[2] = tested on: Enterococcus faecalis; assay: Minimum Inhibitory concentration measured against Streptococcus faecalis ATCC 29212
How it was run: (§1)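 Broth microdilution on cultures kept as frozen stock, grown in Mueller Hinton II medium for 18–24 h at 37 °C. Suspension adjusted to absorbance 0.1 at 650 nm and diluted 1:10 in medium to give the inoculum. Final density 10⁵ cells/mL; plates incubated 24 h at 37 °C.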

[3] = tested on: Streptococcus pyogenes; assay: Minimum Inhibitory concentration measured against Streptococcus pyogenes ATCC 6301
How it was run: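 ATCC 6301 was grown in brain heart infusion broth with 10% heat-inactivated horse serum for 18–24 h at 37 °C. Suspension brought to absorbance 0.1 at 650 nm, then diluted 1:10 in the same medium. Broth microdilution at a final 10⁵ cells/mL, incubated 24 h at 37 °C.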

[4] = tested on: Pseudomonas aeruginosa; assay: Minimum Inhibitory concentration measured against Pseudomonas aeruginosa ATCC 27853; how it was run: as §1
[5] = tested on: Staphylococcus aureus; assay: Minimum Inhibitory concentration measured against Staphylococcus aureus ATCC 29213; how it was run: as §1
[6] = tested on: Escherichia coli; assay: Minimum Inhibitory concentration measured against Escherichia coli ATCC 1-25922; how it was run: as §1

MIC [1] [mg/L]	MIC [2] [mg/L]	MIC [3] [mg/L]	MIC [4] [mg/L]	MIC [5] [mg/L]	MIC [6] [mg/L]	Structure (SMILES)
0.5 (≈ 1.42 µM)	0.06 (≈ 0.17 µM)	0.03 (≈ 0.0851 µM)	2 (≈ 5.68 µM)	0.008 (≈ 0.0227 µM)	0.03 (≈ 0.0851 µM)	Cc1cc(-c2cc3c(cc2F)c(=O)c(C(=O)O)cn3C2CC2)cc(C)n1
1 (≈ 2.84 µM)	0.25 (≈ 0.709 µM)	0.25 (≈ 0.709 µM)	4 (≈ 11.4 µM)	0.03 (≈ 0.0851 µM)	0.125 (≈ 0.355 µM)	CCc1cc(-c2cc3c(cc2F)c(=O)c(C(=O)O)cn3C2CC2)ccn1
2 (≈ 5.24 µM)	0.2 (≈ 0.524 µM)	0.25 (≈ 0.655 µM)	1 (≈ 2.62 µM)	0.125 (≈ 0.328 µM)	0.016 (≈ 0.0419 µM)	CNCc1cc(-c2cc3c(cc2F)c(=O)c(C(=O)O)cn3C2CC2)cc(C)n1
				0.008 (≈ 0.0227 µM)	0.06 (≈ 0.17 µM)	Cc1cc(-c2ccc3c(=O)c(C(=O)O)cn(C4CC4)c3c2F)cc(C)n1
0.25 (≈ 0.739 µM)	0.125 (≈ 0.369 µM)	0.06 (≈ 0.177 µM)	2 (≈ 5.91 µM)	0.016 (≈ 0.0473 µM)	0.06 (≈ 0.177 µM)	Cc1cncc(-c2cc3c(cc2F)c(=O)c(C(=O)O)cn3C2CC2)c1
8 (≈ 20.2 µM)	2 (≈ 5.06 µM)	0.5 (≈ 1.26 µM)	8 (≈ 20.2 µM)	0.5 (≈ 1.26 µM)	0.06 (≈ 0.152 µM)	CCNCc1cc(-c2cc3c(cc2F)c(=O)c(C(=O)O)cn3C2CC2)cc(C)n1
4 (≈ 11.4 µM)	4 (≈ 11.4 µM)	8 (≈ 22.7 µM)	> 16	1 (≈ 2.84 µM)	0.5 (≈ 1.42 µM)	Cc1ccc(-c2cc3c(cc2F)c(=O)c(C(=O)O)cn3C2CC2)c(C)n1
2 (≈ 5.06 µM)	0.5 (≈ 1.26 µM)	0.5 (≈ 1.26 µM)	8 (≈ 20.2 µM)	0.06 (≈ 0.152 µM)	0.06 (≈ 0.152 µM)	Cc1cc(-c2cc3c(cc2F)c(=O)c(C(=O)O)cn3C2CC2)cc(CN(C)C)n1
0.5 (≈ 1.48 µM)	0.06 (≈ 0.177 µM)	0.06 (≈ 0.177 µM)	2 (≈ 5.91 µM)	0.016 (≈ 0.0473 µM)	0.03 (≈ 0.0887 µM)	Cc1cc(-c2cc3c(cc2F)c(=O)c(C(=O)O)cn3C2CC2)ccn1
0.5 (≈ 1.29 µM)	0.06 (≈ 0.155 µM)	0.03 (≈ 0.0773 µM)	8 (≈ 20.6 µM)	0.008 (≈ 0.0206 µM)	0.13 (≈ 0.335 µM)	Cc1cc(-c2c(F)c(F)c3c(=O)c(C(=O)O)cn(C4CC4)c3c2F)cc(C)n1
4 (≈ 10.9 µM)	0.5 (≈ 1.36 µM)	0.25 (≈ 0.682 µM)	8 (≈ 21.8 µM)	0.06 (≈ 0.164 µM)	0.125 (≈ 0.341 µM)	Cc1cc(-c2cc3c(cc2F)c(=O)c(C(=O)O)cn3C2CC2)c(C)c(C)n1
1 (≈ 2.62 µM)	0.125 (≈ 0.327 µM)	0.125 (≈ 0.327 µM)	8 (≈ 20.9 µM)	0.03 (≈ 0.0785 µM)	0.25 (≈ 0.654 µM)	COCc1cc(-c2cc3c(cc2F)c(=O)c(C(=O)O)cn3C2CC2)cc(C)n1
1 (≈ 2.46 µM)	1 (≈ 2.46 µM)	1 (≈ 2.46 µM)	4 (≈ 9.84 µM)	0.125 (≈ 0.308 µM)	0.125 (≈ 0.308 µM)	Cc1cc(-c2cc3c(cc2F)c(=O)c(C(=O)O)cn3-c2ccc(F)cc2)cc(C)n1
> 4	0.5 (≈ 1.46 µM)	1 (≈ 2.93 µM)	> 4	0.06 (≈ 0.176 µM)	0.25 (≈ 0.732 µM)	CNn1cc(C(=O)O)c(=O)c2cc(F)c(-c3cc(C)nc(C)c3)cc21
16 (≈ 51.2 µM)	1 (≈ 3.2 µM)	2 (≈ 6.4 µM)	2 (≈ 6.4 µM)	0.25 (≈ 0.801 µM)	0.125 (≈ 0.4 µM)	CCn1cc(C(=O)O)c(=O)c2cc(F)c(-c3ccncc3)cc21
2 (≈ 5.66 µM)	0.125 (≈ 0.354 µM)	0.25 (≈ 0.708 µM)	8 (≈ 22.6 µM)	0.03 (≈ 0.0849 µM)	0.125 (≈ 0.354 µM)	Cc1cc(-c2nc3c(cc2F)c(=O)c(C(=O)O)cn3C2CC2)cc(C)n1
> 4	0.5 (≈ 1.5 µM)	0.5 (≈ 1.5 µM)	> 4	0.06 (≈ 0.179 µM)	0.25 (≈ 0.748 µM)	Cc1cc(-c2ccc3c(=O)c(C(=O)O)cn(C4CC4)c3c2)cc(C)n1
1 (≈ 3.08 µM)	0.5 (≈ 1.54 µM)	0.25 (≈ 0.771 µM)	2 (≈ 6.17 µM)	0.06 (≈ 0.185 µM)	0.03 (≈ 0.0925 µM)	O=C(O)c1cn(C2CC2)c2cc(-c3ccncc3)c(F)cc2c1=O
1 (≈ 2.71 µM)	0.125 (≈ 0.339 µM)	0.06 (≈ 0.163 µM)	4 (≈ 10.9 µM)	0.03 (≈ 0.0814 µM)	0.06 (≈ 0.163 µM)	Cc1cc(-c2cc3c(cc2F)c(=O)c(C(=O)O)cn3C2CC2)cc(CO)n1
0.25 (≈ 0.739 µM)	0.25 (≈ 0.739 µM)	0.25 (≈ 0.739 µM)	2 (≈ 5.91 µM)	0.03 (≈ 0.0887 µM)	0.03 (≈ 0.0887 µM)	Cc1ccc(-c2cc3c(cc2F)c(=O)c(C(=O)O)cn3C2CC2)cn1
8 (≈ 27.2 µM)	16 (≈ 54.4 µM)	16 (≈ 54.4 µM)	16 (≈ 54.4 µM)	0.5 (≈ 1.7 µM)	0.125 (≈ 0.425 µM)	CCn1cc(C(=O)O)c(=O)c2ccc(-c3ccncc3)cc21 [ROSOXACIN]
1 (≈ 2.71 µM)	0.25 (≈ 0.679 µM)	0.125 (≈ 0.339 µM)	> 4	0.03 (≈ 0.0814 µM)	0.25 (≈ 0.679 µM)	Cc1cc(-c2cc3c(cc2F)c(=O)c(C(=O)O)cn3C(C)(C)C)cc(C)n1
2 (≈ 5.88 µM)	0.25 (≈ 0.735 µM)	0.25 (≈ 0.735 µM)	4 (≈ 11.8 µM)	0.03 (≈ 0.0881 µM)	0.06 (≈ 0.176 µM)	CCn1cc(C(=O)O)c(=O)c2cc(F)c(-c3cc(C)nc(C)c3)cc21
0.5 (≈ 1.54 µM)	0.25 (≈ 0.771 µM)	0.125 (≈ 0.385 µM)	1 (≈ 3.08 µM)	0.016 (≈ 0.0493 µM)	0.008 (≈ 0.0247 µM)	O=C(O)c1cn(C2CC2)c2cc(-c3cccnc3)c(F)cc2c1=O
0.125 (≈ 0.338 µM)	0.06 (≈ 0.162 µM)	0.016 (≈ 0.0432 µM)	4 (≈ 10.8 µM)	0.008 (≈ 0.0216 µM)	0.06 (≈ 0.162 µM)	Cc1cc(-c2c(F)cc3c(=O)c(C(=O)O)cn(C4CC4)c3c2F)cc(C)n1 [WIN-57294]
16 (≈ 49.6 µM)	1 (≈ 3.1 µM)	32 (≈ 99.3 µM)	2 (≈ 6.2 µM)	0.25 (≈ 0.776 µM)	0.25 (≈ 0.776 µM)	CCn1cc(C(=O)O)c(=O)c2ccc(-c3cc(C)nc(C)c3)cc21 [DIMETHYLROSOXACIN]

Structure (SMILES)	MIC [1] [mg/L]	MIC [2] [mg/L]	MIC [3] [mg/L]	MIC [4] [mg/L]	MIC [5] [mg/L]	MIC [6] [mg/L]
O=C(O)c1cn(C2CC2)c2cc(N3CCNCC3)c(F)cc2c1=O [CIPROFLOXACIN]	2 (≈ 6.04 µM)	0.5 (≈ 1.51 µM)	0.25 (≈ 0.754 µM)		0.25 (≈ 0.754 µM)	
CCn1cc(C(=O)O)c(=O)c2cc(F)c(N3CCNCC3)cc21 [NORFLOXACIN]	8 (≈ 25.1 µM)	4 (≈ 12.5 µM)	4 (≈ 12.5 µM)	2 (≈ 6.26 µM)	2 (≈ 6.26 µM)	0.125 (≈ 0.391 µM)
